# KDM4C inh: inhibitors of GASC-1 (KDM4C) histone demethylase, primary screen, biochemical, single concentration HTS. GST-KDM4C 2-372, H3K9me3 peptide, LANCE TR-FRET. inhibition, % at 12.5 µM. actives 0.15% (n = 96,000). AID 720574, 2013;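 active = mean replicate inhibition above about 25%, with at least 55% of replicates also reaching it, limit read from the data, passing the limit was not always enough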
#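 Material: GST-tagged GASC-1 (JMJD2C) catalytic fragment, aa 2-372. Input: enzyme final amount 10 nM. Medium: HEPES buffer, pH 7.5, plus ascorbate. Reagent: H3K9me3 peptide substrate, Fe(II), 2-oxoglutarate. Doses: single dose. Times: reaction 30 min RT, detection step 1 h RT. Measured by: LANCE TR-FRET. Evaluation: Fall in 671/618 emission ratio as inhibition.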
# IDH1 mut inh: inhibitors of IDH1 R132H reductase, primary screen, biochemical, plate reader, single point | inhibition, % at 10 µM | actives 0.18% (n = 70,000) | diaphorase/resazurin fluorescence, 60 min | AID 624101, 2012 | Isocitrate dehydrogenase [NADP] cytoplasmic (Homo sapiens), O75874; in the data active = inhibition above about 34%
# Target sequence (O75874 whole entry R132H): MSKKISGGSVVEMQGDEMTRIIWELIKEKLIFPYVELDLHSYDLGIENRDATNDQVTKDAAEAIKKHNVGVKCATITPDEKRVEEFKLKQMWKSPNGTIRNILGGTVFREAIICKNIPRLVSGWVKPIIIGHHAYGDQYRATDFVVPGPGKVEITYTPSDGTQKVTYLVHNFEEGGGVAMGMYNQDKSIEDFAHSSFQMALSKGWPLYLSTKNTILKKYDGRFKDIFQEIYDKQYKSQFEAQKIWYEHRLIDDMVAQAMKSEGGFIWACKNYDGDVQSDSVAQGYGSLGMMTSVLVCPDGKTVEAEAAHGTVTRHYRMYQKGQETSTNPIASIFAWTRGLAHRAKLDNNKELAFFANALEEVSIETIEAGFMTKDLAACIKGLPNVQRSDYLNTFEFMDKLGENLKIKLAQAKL
# Hits are given with their value; – = inactive; · = not tested or not shown. Only a selection was taken, and hits are over-represented in it overall.
SMILES,KDM4C inh,IDH1 mut inh
C[C@@H]1CN([C@H](C)CO)C(=O)Cc2cc(NC(=O)NC3CCCCC3)ccc2O[C@@H]1CN(C)Cc1ccncc1,·,–
C[C@@H](O)C#Cc1ccc2c(c1)O[C@@H](CN(C)Cc1cncnc1)[C@@H](C)CN([C@@H](C)CO)S2(=O)=O,36.4,34.4
CN1C(=O)c2cc(NC(=O)C3CC3)ccc2OC[C@H]2O[C@@H](CC(=O)O)CC[C@@H]21,44.3,·
CO[C@H]1CN(C)C(=O)c2cc(NC(=O)C3CC3)ccc2OC[C@@H](C)N(C(=O)c2ccccc2F)C[C@H]1C,–,–
CO[C@H]1CN(C)C(=O)c2cc(NC(=O)c3ccccc3)ccc2OC[C@@H](C)N(C(C)=O)C[C@@H]1C,·,87
CCOC(=O)c1c(NC(=O)C(C)n2nc([N+](=O)[O-])c(Br)c2C)sc2c1CCC2 (stereo unspecified),·,–
CCCNC(=O)Nc1ccc2c(c1)OC[C@@H](C)N(C(C)=O)C[C@@H](C)[C@H](OC)CN(C)C2=O,–,·
O=C(O)C[C@@H]1C[C@H]2c3cc(NC(=O)Nc4ccccc4F)ccc3O[C@H]2[C@H](CO)O1,–,–
CC(=O)c1cccc(NC(=O)Nc2cccc(S(=O)(=O)N3CCOCC3)c2)c1,·,–
C[C@@H]1CN([C@H](C)CO)S(=O)(=O)c2ccc(C3=CCCCC3)cc2O[C@@H]1CN(C)Cc1cccnc1,–,·
C[C@H]1CN([C@@H](C)CO)C(=O)c2cc(Br)cnc2O[C@@H]1CN(C)C(=O)NC1CCCCC1,–,·
COC(=O)C[C@@H]1C[C@@H]2c3cc(NC(=O)Nc4ccccc4F)ccc3O[C@@H]2[C@@H](CO)O1,41.0,81.5
O=c1[nH]c2cc(Cl)ccc2c(-c2ccccc2)c1SC1=NCCS1,·,–
COc1ccc(NC(=O)Nc2ccc3c(c2)CC(=O)N([C@H](C)CO)C[C@H](C)[C@@H](CN(C)C(=O)Nc2ccccc2)O3)cc1,–,–
COc1ccc(CN(C)C[C@@H]2Oc3ccc(NC(=O)C4CCCCC4)cc3CC(=O)N([C@@H](C)CO)C[C@H]2C)cc1,85,106
CO[C@H]1CN(C)C(=O)c2ccc(NS(=O)(=O)c3cccc(Cl)c3)cc2OC[C@@H](C)NC[C@H]1C,43.2,72.2
C[C@H]1CN([C@@H](C)CO)C(=O)c2cc(C#CCc3ccccc3)cnc2O[C@@H]1CN(C)Cc1ccc(C(=O)O)cc1,–,35.3
C[C@@H]1CN([C@@H](C)CO)C(=O)c2cc(C#CCc3ccccc3)cnc2O[C@@H]1CN(C)Cc1ccc(C(=O)O)cc1,–,–
Cc1ccc(S(=O)(=O)N(C)CC(=O)Nc2ccccc2C(N)=O)cc1,·,–
CN(C)c1ccc2c(c1)[C@H]1C[C@H](CC(=O)NCc3ccccc3)O[C@@H](CO)[C@H]1O2,35.6,–
COCc1cn(CC[C@H]2CC[C@H](NC(=O)Nc3ccc(OC)cc3)[C@H](CO)O2)nn1,89.4,89.3
CCOC(=O)c1c(NC(=S)NC(=O)c2ccc3c(c2)OCCO3)sc(C(=O)OC)c1C,·,–
Cc1ccc(Oc2coc3cc(OCC(=O)Nc4ccccc4C(F)(F)F)ccc3c2=O)cc1,·,–
C[C@@H]1CN([C@H](C)CO)S(=O)(=O)c2ccc(-c3cccc(F)c3)cc2O[C@@H]1CN(C)S(=O)(=O)c1ccc(F)cc1,–,·
CCCN1[C@H](C(=O)N[C@@H](C)c2ccccc2)[C@@H](CO)[C@@H]2Cn3c(cccc3=O)[C@@H]21,38,·
SMILES,KDM4C inh,IDH1 mut inh
COc1ccc(CN(C)C[C@H]2Oc3ccc(NC(=O)C4CC4)cc3CC(=O)N([C@@H](C)CO)C[C@@H]2C)cc1,–,–
CC(C)C[C@H](NC(=O)[C@@H](O)[C@H](N)Cc1ccccc1)C(=O)O,·,–
Cc1cccc(NC(=O)c2ccccc2NC(=O)COc2cccc([N+](=O)[O-])c2)c1C,·,–
O=C(N[C@@H]1CC[C@@H](CCNS(=O)(=O)Cc2ccccc2)O[C@@H]1CO)c1ccc2c(c1)OCO2,–,–
COC(CCc1ccc(O)c(O)c1)CC(=O)CCc1ccc(O)c(O)c1 (stereo unspecified),·,52
COC(=O)c1cc(NC(=O)COc2ccccc2Cl)cc(C(=O)OC)c1,·,–
CC12CCCCC1(O)N(O)C(C(=O)c1ccccc1)=N2 (stereo unspecified),·,–
Cc1nnc(SCC(=O)Nc2cccc(Cl)c2Cl)s1,·,–
CO[C@H]1CN(C)C(=O)c2ccc(NS(=O)(=O)c3cccc(Cl)c3)cc2OC[C@@H](C)NC[C@@H]1C,–,–
Cc1cc(CNC(=O)c2cc(-c3cccnc3)nc3ccc(Cl)cc23)nn1C,·,–
CCCNC(=O)Nc1ccc2c(c1)OC[C@H](C)N(C(=O)C1CCOCC1)C[C@H](C)[C@H](OC)CN(C)C2=O,35,–
CC(C)(C)OC(=O)Nc1cccc(/C=N/NC(=O)CCCCCCC(=O)Nc2ccccc2O)c1,·,–
C[C@@H]1CN([C@H](C)CO)C(=O)c2cc(C#Cc3ccncc3)cnc2O[C@@H]1CN(C)C(=O)c1ccccc1F,–,36
COc1ccccc1-c1cnc2c(c1)C(=O)N([C@H](C)CO)C[C@H](C)[C@@H](CN(C)C)O2,–,–
COCC(=O)N(C)C[C@@H]1Oc2ncc(C#Cc3cccnc3)cc2C(=O)N([C@@H](C)CO)C[C@H]1C,37,–
COc1ccc(CN2C(=O)C(O)(CC(=O)c3cccnc3)c3ccccc32)cc1OC (stereo unspecified),·,–
Cc1noc(C)c1S(=O)(=O)N(C)C[C@H]1Oc2ccc(NS(=O)(=O)c3ccccc3)cc2CC(=O)N([C@H](C)CO)C[C@@H]1C,45.1,–
COc1ccc(S(=O)(=O)Nc2ccc3c(c2)[C@H]2C[C@@H](CC(=O)NCC4CC4)O[C@@H](CO)[C@H]2O3)cc1,–,–
COc1ccccc1-c1cnc2c(c1)C(=O)N([C@H](C)CO)C[C@@H](C)[C@H](CN(C)C)O2,32.7,–
CC(C)CC#Cc1ccc([C@@H]2[C@@H](CO)N3CCCCN(S(=O)(=O)c4ccc(F)cc4)C[C@H]23)cc1,–,·
C[C@@H]1CN([C@@H](C)CO)C(=O)Cc2cc(NC(=O)NC3CCCCC3)ccc2O[C@H]1CN(C)Cc1ccncc1,–,47
Cc1cc(-c2ccc(N=Nc3cc(S(=O)(=O)O)c4ccccc4c3N)c(C)c2)ccc1N=Nc1cc(S(=O)(=O)O)c2ccccc2c1N,·,42.6
Nc1nc(SCC(=O)c2ccc(-c3ccccc3)cc2)n[nH]1,·,–
O=C(O)COc1ccc(NC(=O)c2ccccc2-c2ccccc2C(=O)O)cc1,·,–
COCC#Cc1ccc2c(c1)O[C@@H](CN(C)Cc1cccnc1)[C@@H](C)CN([C@@H](C)CO)S2(=O)=O,44.4,65.1
COc1ccc2c3c([nH]c2c1)[C@@H](CO)N(C(=O)c1ccccc1)CC31CN(C)C1,–,·
COc1ccc(NC(=O)N(C)C[C@@H]2Oc3cc(-c4ccncc4)ccc3S(=O)(=O)N([C@@H](C)CO)C[C@@H]2C)cc1,–,–
COCC(=O)N(C)C[C@H]1Oc2ncc(C#Cc3cccnc3)cc2C(=O)N([C@@H](C)CO)C[C@@H]1C,–,–
O=C(CN1CCOCC1)NCC[C@H]1CC[C@H](NC(=O)Nc2ccc(F)cc2)[C@H](CO)O1,69,73
COc1ccc(NC(=O)Nc2ccc3c(c2)CC(=O)N([C@@H](C)CO)C[C@@H](C)[C@@H](CN(C)C(=O)Nc2ccccc2)O3)cc1,–,–

# Screens deposited in PubChem BioAssay by Broad Institute.
